# The source made the active and inactive calls. The calls are words filed in the database; no cut-off is given here.
# Legend:
# [1] = system: HCT-116; test: Cell cycle arrest in human HCT116 cells assessed as accumulation at S phase at 5.10 uM after 24 hrs; format: functional
# Method in brief: (§1)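 Cells seeded at 8 · 10^5 per 60 mm dish, allowed to settle 24 h (37 °C, 5% CO2), then exposed to the drug for 24 or 48 h. Adherent plus floating cells (5 · 10^5) were fixed in cold 70% ethanol at −20 °C overnight, treated with RNase A (100 µg/mL) and stained with propidium iodide (20 µg/mL) in Vindelov's solution for 30 min at RT. Flow cytometry used 488 nm excitation, FL-2 at 585 ± 21 nm, and histograms were modelled for G0/G1, S and G2/M fractions.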
# [2] = system: HeLa; test: Cell cycle arrest in human HeLa cells assessed as accumulation at G0/G1 phase at 7.80 uM after 24 hrs; format: functional; method in brief: as §1
# [3] = system: HCT-116; test: Antiproliferative activity against human HCT116 cells assessed as decrease in total cell population at 5.10 uM after 48 hrs; format: functional; design: scale not given: the % may be the effect or the level left
# Method in brief: (§2)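 Cells seeded (8 · 10^5 per 60 mm dish), allowed to settle 24 h at 37 °C, 5% CO2, then treated with a single concentration for 24 or 48 h. Adherent and floating cells counted by Coulter counter. Total cell number given as % of untreated control; floating cells as % of total cell number.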
# [4] = system: HCT-116; test: Induction of DNA fragmentation in human HCT116 cells after 48 hrs; format: functional, cell-based
# Method in brief: (§3)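 HCT-116 cells were treated for 24 or 48 h. Adherent and floating cells (5 × 10^5) were pooled, fixed in cold 70% ethanol and held overnight at −20 °C. Samples were treated with RNase A (100 µg/mL) and stained with propidium iodide (20 µg/mL) in Vindelov's solution for 30 min at RT. Flow cytometry used 488 nm excitation with emission at 585 nm. Subdiploid (subG0/G1) particles were scored on a logarithmic scale, with debris gated out on FSC × SSC.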
# [5] = system: HeLa; test: Cell cycle arrest in human HeLa cells assessed as accumulation at S phase at 7.80 uM after 24 hrs; format: functional; method in brief: as §1
# [6] = system: HCT-116; test: Cell cycle arrest in human HCT116 cells assessed as accumulation at G0/G1 phase at 5.10 uM after 24 hrs; format: functional
# Method in brief: (§4)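 Adherent plus floating cells (5 · 10^5) collected 24 or 48 h after treatment, fixed in cold 70% ethanol at −20 °C overnight, washed in PBS. RNase A (100 µg/mL) and propidium iodide (20 µg/mL) in Vindelov's solution, 30 min at RT. Flow cytometry with 488 nm excitation, emission 585 ± 21 nm; % cells per cycle phase from DNA content histograms.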
# [7] = system: HCT-116; test: Antiproliferative activity against human HCT116 cells assessed as increase of floating cells in total cell population at 5.10 uM after 48 hrs; format: functional; method in brief: as §2
# [8] = system: HCT-116; test: Induction of apoptosis in human HCT116 cells at 5.10 uM after 24 hrs; format: functional
# Method in brief: (§5)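 After 24 or 48 h of drug exposure, all cells were collected, combining trypsinised adherent cells with floating cells from the medium. Cells (1 × 10^6) were fixed in cold 70% ethanol overnight at −20 °C and stained with DAPI (10 µg/mL) for 30 min in the dark at RT. Under fluorescence microscopy, 300 cells per sample were scored, with condensed or fragmented nuclei counted as apoptotic.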
# [9] = system: HeLa; test: Cell cycle arrest in human HeLa cells assessed as accumulation at G2/M phase at 7.80 uM after 24 hrs; format: functional; method in brief: as §1
# [10] = system: HCT-116; test: Cell cycle arrest in human HCT116 cells assessed as accumulation at S phase at 5.10 uM after 48 hrs; format: functional; method in brief: as §1
# [11] = system: HeLa; test: Antiproliferative activity against human HeLa cells assessed as increase of floating cells in total cell population at 7.80 uM after 24 hrs; format: functional; method in brief: as §2
# [12] = system: HeLa; test: Cell cycle arrest in human HeLa cells assessed as accumulation at S phase at 7.80 uM after 48 hrs; format: functional; method in brief: as §1
# [13] = system: HCT-116; test: Induction of DNA fragmentation in human HCT116 cells after 24 hrs; format: functional, cell-based; method in brief: as §3
# [14] = system: HCT-116; test: Cell cycle arrest in human HCT116 cells assessed as accumulation at G2/M phase at 5.10 uM after 48 hrs; format: functional; method in brief: as §1
# [15] = system: HeLa; test: Cell cycle arrest in human HeLa cells assessed as accumulation at G0/G1 phase at 7.80 uM after 48 hrs; format: functional; method in brief: as §1
# [16] = system: HCT-116; test: Cell cycle arrest in human HCT116 cells assessed as accumulation at G0/G1 phase at 5.10 uM after 48 hrs; format: functional; method in brief: as §4
# [17] = system: HeLa; test: Induction of apoptosis in human HeLa cells at 7.80 uM after 48 hrs; format: functional; method in brief: as §5
# [18] = system: HCT-116; test: Cytotoxicity against human HCT116 cells after 48 hrs by MTT assay; format: functional, cell-based; settings: HCT-116, 48 h
# [19] = system: HeLa; test: Induction of apoptosis in human HeLa cells at 7.80 uM after 24 hrs; format: functional; method in brief: as §5
# [20] = system: HeLa; test: Antiproliferative activity against human HeLa cells assessed as decrease in total cell population at 7.80 uM after 48 hrs; format: functional; design: scale not given: the % may be the effect or the level left; method in brief: as §2
# [21] = system: HeLa; test: Antiproliferative activity against human HeLa cells assessed as increase of floating cells in total cell population at 7.80 uM after 48 hrs; format: functional; method in brief: as §2
# [22] = system: HCT-116; test: Induction of apoptosis in human HCT116 cells at 5.10 uM after 48 hrs; format: functional; method in brief: as §5
# [23] = system: HCT-116; test: Cell cycle arrest in human HCT116 cells assessed as accumulation at G2/M phase at 5.10 uM after 24 hrs; format: functional; method in brief: as §1
# [24] = system: DNA; test: Binding affinity to calf thymus DNA at 4 uM by fluorescence spectrophotometric titration; format: nucleic-acid assay; settings: Bos taurus
# Method in brief: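 ctDNA sonicated in TE buffer, concentration taken from A260 and given in base pairs. Compound (4 µM) in 0.01 M Tris, pH 7.4, 25 °C titrated with ctDNA (0–55 µM bp) until spectra stopped changing. Excitation 424 nm, slit widths 10 nm; binding constant derived from the change in emission.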
# [25] = system: HCT-116; test: Antiproliferative activity against human HCT116 cells assessed as decrease in total cell population at 5.10 uM after 24 hrs; format: functional; design: scale not given: the % may be the effect or the level left; method in brief: as §2
# [26] = system: HCT-116; test: Antiproliferative activity against human HCT116 cells assessed as increase of floating cells in total cell population at 5.10 uM after 24 hrs; format: functional; method in brief: as §2
# [27] = system: HeLa; test: Antiproliferative activity against human HeLa cells assessed as decrease in total cell population at 7.80 uM after 24 hrs; format: functional; design: scale not given: the % may be the effect or the level left; method in brief: as §2
# [28] = system: HCT-116; test: Cytotoxicity against human HCT116 cells after 72 hrs by MTT assay; format: functional, cell-based; settings: Homo sapiens, HCT-116, 72 h
# [29] = system: HeLa; test: Cell cycle arrest in human HeLa cells assessed as accumulation at G2/M phase at 7.80 uM after 48 hrs; format: functional; method in brief: as §1
# [30] = system: HeLa; test: Cytotoxicity against human HeLa cells after 72 hrs by MTT assay; format: functional, cell-based
# [31] = system: DNA; test: Binding affinity to calf thymus DNA at 50 uM by circular dichroism spectrophotometric titration; format: nucleic-acid assay; settings: Bos taurus
# [32] = system: HeLa; test: Cytotoxicity against human HeLa cells after 48 hrs by MTT assay; format: functional, cell-based
smiles,measurement,setting,value
CCCCCNC(=O)Nc1ccc2cc3ccc(NC(=O)NCCCCC)cc3nc2c1.Cl,Activity,[1],17.34%
same,Activity,[2],61%
same,Activity,[3],21.22%
same,Activity,[4],Active
same,Activity,[5],25.46%
same,Activity,[6],38.62%
same,Activity,[7],88.58%
same,Activity,[8],10.67%
same,Activity,[9],13.54%
same,Activity,[10],22.16%
same,Activity,[11],3.86%
same,Activity,[12],17.38%
same,Activity,[13],Active
same,Activity,[14],37.04%
same,Activity,[15],72.24%
same,Activity,[16],40.8%
same,Activity,[17],0.89%
same,IC50,[18],5.12 µM
same,Activity,[19],1.33%
same,Activity,[20],101.34%
same,Activity,[21],3.62%
same,Activity,[22],11.33%
same,Activity,[23],44.05%
same,K,[24],1.7 ×10⁵ /M
same,Activity,[25],45.85%
same,Activity,[26],78.81%
same,Activity,[27],87.47%
same,IC50,[28],3.48 µM
same,Activity,[29],10.39%
same,IC50,[30],13.3 µM
same,Activity,[31],Active
same,IC50,[32],7.78 µM
